From PMC7255057 (Journal of medicinal chemistry, 2019)

Assays:
[1] = target: T1, human serum albumin (HSA) (Homo sapiens, UniProt P02768); test: ANS fluorescence binding and competition on HSA; conditions: for displacement of ANS from HSA: 2.5 μM HSA with 5 or 100 μM ANS
In short: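 Fluorescence competition with 2.5 μM HSA and 5 or 100 μM ANS. The test compound was titrated over a concentration range. Excitation was 360 nm, with emission read at 460 and 480 nm to detect blue shifts. Signals were normalised between ANS alone (minimum) and HSA:ANS (maximum). ANS stoichiometry and affinity on HSA were set beforehand by a Sudlow-type titration.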

[2] = SPR on nonfunctionalized gold nanoparticle sensor; format: physicochemical; conditions: for SPR signal relative to DMSO control: 50 μM and 250 μM, 1.25% DMSO
[3] = target: human serum albumin (HSA) Sudlow sites (Homo sapiens, UniProt P02768); test: Fluorescence competition with dansylated amino acids; format: binding
Sequence of human serum albumin (HSA) Sudlow sites (P02768 25-609): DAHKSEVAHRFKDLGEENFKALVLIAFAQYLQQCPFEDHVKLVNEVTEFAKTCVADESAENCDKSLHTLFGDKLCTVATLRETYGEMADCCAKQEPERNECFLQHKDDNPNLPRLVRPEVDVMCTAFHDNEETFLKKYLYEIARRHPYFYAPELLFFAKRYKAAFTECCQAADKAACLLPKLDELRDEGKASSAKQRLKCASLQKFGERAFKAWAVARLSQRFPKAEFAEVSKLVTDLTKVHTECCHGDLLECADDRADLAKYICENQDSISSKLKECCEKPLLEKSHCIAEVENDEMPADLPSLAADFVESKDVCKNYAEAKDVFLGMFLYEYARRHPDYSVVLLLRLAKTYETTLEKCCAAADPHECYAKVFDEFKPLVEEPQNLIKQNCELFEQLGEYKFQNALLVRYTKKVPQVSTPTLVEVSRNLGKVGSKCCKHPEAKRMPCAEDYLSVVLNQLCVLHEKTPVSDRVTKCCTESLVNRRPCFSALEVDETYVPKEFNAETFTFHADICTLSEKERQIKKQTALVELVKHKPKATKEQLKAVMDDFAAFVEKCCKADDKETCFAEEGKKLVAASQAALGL
In short: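 Dansylated arginine (Sudlow site 1, 1:1) or dansylated phenylalanine (sites 1 and 2) fluorescence with recombinant fatty-acid-free HSA on a plate reader. Excitation was 370 for both probes, with emission at 460 (DanR) or 480 nm (DanF). Probe affinity and stoichiometry came from direct titration. Competitions used 2.5 μM HSA with 100 μM probe and were least-squares fitted assuming no extra sites.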

[4] = target: T2, EPAC1CBD (Homo sapiens, UniProt O95398); test: DLS volume profile of EPAC1CBD in presence of ESIs; format: binding
T2 sequence (O95398 149-318 isoform O95398-3): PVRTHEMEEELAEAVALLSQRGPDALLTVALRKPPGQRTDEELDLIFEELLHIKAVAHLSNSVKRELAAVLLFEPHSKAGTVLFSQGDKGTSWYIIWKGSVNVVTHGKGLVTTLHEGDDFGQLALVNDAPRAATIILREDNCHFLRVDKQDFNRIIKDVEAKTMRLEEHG

[5] = Transmission electron microscopy of aggregates; format: physicochemical; conditions: 200 μM
In short: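 Aggregate samples were applied to 400-mesh copper grids freshly coated with continuous amorphous carbon and glow-discharged at 5 mA for 15 s beforehand. Grids were imaged by transmission electron microscopy on a side-mounted cooled 4-megapixel CCD camera.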

[6] = target: T3, EPAC1CBD (cAMP-binding domain of hEPAC1, residues 149–318) (Homo sapiens, UniProt O95398); test: NH-HSQC chemical shift titration of EPAC1CBD
T3 sequence (O95398 149-318 isoform O95398-3): T2 sequence (O95398 149-318 isoform O95398-3)
In short: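 100 μM human EPAC1 CBD (residues 149–318) in Tris NMR buffer was titrated with test compound, with or without HSA, and read by 1H-15N HSQC. DMSO was 0.5% per 100 μM compound. Compounded chemical-shift changes from 35 residues were least-squares fitted at 1:1, with ΔCCSmax free or fixed, to give Kd or apparent Kd. Peak intensities were normalised to the compound-free sample and averaged (I/I0).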

[7] = target: T1, human serum albumin (HSA); test: 13C-oleic acid displacement assay on HSA; format: binding; conditions: 250 μM HSA, 1.5 mM OA
In short: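 Recombinant globulin- and fatty-acid-free HSA at 250 μM in 20 mM NaPO4 pH 7.6, 50 mM NaCl in 99.9% D2O, held 37 °C 30 min. 13C-oleic acid (100 mM stock in DMSO-d6, warmed 50 °C 10 min) added to 1.5 mM final, then 37 °C 2 h. {13C–1H}-HSQC recorded with and without test compound at 298 K; site peaks A–H losing intensity mark displacement.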

[8] = target: T2, EPAC1CBD; test: Nonspecific interaction with EPAC1CBD by global NH-HSQC intensity losses; format: binding; conditions: for type of aggregation-based inhibitor: NMR intensity losses and DLS
[9] = Dynamic light scattering of aggregates/micelles; format: physicochemical; conditions: for aggregate size range (DLS intensity profile): 500 μM, 2.5% DMSO; for aggregates detectable by DLS in presence of HSA: with HSA

T1 sequence (P02768 25-609): as the sequence (P02768 25-609) above

Compound | displacement of ANS from HSA [1] | SPR signal relative to DMSO control [2] | aggregate morphology (TEM) [5] | displacement of 13C-oleic acid from HSA [7] | EPAC1CBD NH-HSQC signal/intensity loss [8] | type of aggregation-based inhibitor [8] | aggregate size range (DLS intensity profile) [9] | aggregates detectable by DLS in presence of HSA [9] | other results
C[C@@H]1CCc2c(cc(Br)c(F)c2Br)N1C=O [CE3F4R] | unable to displace ANS | no significant change in SPR signal | more amorphous morphology | displace OA at multiple sites | no more than that caused by DMSO | Type A | 90–600 nm | no detectable aggregates in the presence of HSA | displacement of dansylated amino acids from HSA ([3]; concentrations below CAC): ineffective at displacing either of the dansylated amino acids from HSA; change of EPAC1CBD DLS volume profile ([4]; below or above CAC): does not result in any major change in the volume profile of EPAC1CBD; increase of apparent Kd for EPAC1CBD binding caused by HSA ([6]; CE3F4R titration with vs without HSA): 5–10 fold; concentration at which dissociation from EPAC1CBD starts ([6]; presence of HSA): ≥ 750 µM; coaggregate size with TX (DLS) ([9]; TX:CE3F4R 1:2 (0.0075% TX, 200 μM CE3F4R)): around 70 nm
O=S(=O)(O)c1cccc2cccc(Nc3ccccc3)c12 [ANS, 8-anilinonaphthalene-1-sulfonic acid] |  |  |  |  |  |  |  |  | ANS binding stoichiometry and affinity for HSA ([1]; Scatchard plot): binds up to four sites on HSA with low micromolar affinity
Triton X-100 [TX] |  |  |  |  | no significant chemical shift changes or intensity losses |  |  |  | average aggregate/micelle diameter (DLS) ([9]; compound in isolation): about 10 nm
CC(C)(C)c1cc(C(=O)/C(C#N)=N/Nc2cccc(Cl)c2)no1 [ESI-09] | can fully displace even large excesses of ANS at low micromolar concentrations | significant difference for ESI-09 when injected at a concentration that is above its CAC | spherical micellar morphology | displace OA at multiple sites | substantial signal losses for EPAC1CBD peaks | type B | 90–600 nm | no detectable aggregates in the presence of HSA | SPR signal with HSA relative to HSA and DMSO control ([2]; 250 μM ESI-09 with 25 μM HSA): no significant SPR signal increase; SPR signal with HSA relative to HSA and DMSO reference ([2]; 500 μM ESI-09 with 25 μM HSA): SPR signal significantly increases; increase of EPAC1CBD size profile (DLS) ([4]; ESI concentration above CAC): up to 5 nm; EPAC1CBD chemical shift changes with HSA relative to those without HSA ([6]; 100 μM ESI-09): < 20%; reduction of average chemical shift changes with HSA vs without HSA ([6]; ESI-09 concentration yielding similar intensity losses): ~ 30%; ESI-09 concentration giving similar signal loss in presence of HSA ([8]; compared with 100 μM ESI-09 without HSA): around 400 μM; increase of EPAC1CBD HSQC intensities in presence of HSA ([8]; most ESI-09 concentrations): 30–40%
CN(C)c1cccc2c(S(=O)(=O)N[C@@H](CCCN=C(N)N)C(=O)O)cccc12 [DanR, dansyl-arginine] |  |  |  |  |  |  |  |  | Kd ([3]; read-out: Kd for HSA Sudlow's Site I, fluorescence titration): ~25 µM
